These results are taken from ChEMBL document CHEMBL1135505, “Synthesis and pharmacology of benzoxazines as highly selective antagonists at M(4) muscarinic receptors” (J Med Chem, 2002).

SMILES strings stand for the structures. A value given as a limit tells only on which side of the number the result lay.

Common to all, as to assay type: cell-based
For assay [1], the target named is T1, Muscarinic acetylcholine receptor M2 (Homo sapiens, UniProt P08172).
T1 sequence (P08172 whole entry): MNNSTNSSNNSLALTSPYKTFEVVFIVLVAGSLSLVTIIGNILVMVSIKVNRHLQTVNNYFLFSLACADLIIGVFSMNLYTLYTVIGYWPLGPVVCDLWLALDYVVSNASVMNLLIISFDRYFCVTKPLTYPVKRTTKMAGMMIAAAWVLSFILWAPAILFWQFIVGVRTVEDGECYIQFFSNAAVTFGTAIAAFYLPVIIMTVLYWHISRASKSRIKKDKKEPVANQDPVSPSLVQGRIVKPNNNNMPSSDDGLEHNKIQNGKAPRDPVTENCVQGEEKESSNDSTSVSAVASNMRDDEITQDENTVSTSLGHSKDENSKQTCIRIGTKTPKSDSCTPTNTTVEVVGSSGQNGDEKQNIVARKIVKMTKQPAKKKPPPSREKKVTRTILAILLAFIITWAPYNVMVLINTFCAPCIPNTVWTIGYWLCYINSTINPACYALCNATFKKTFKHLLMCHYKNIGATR
As to the kind of experiment: Inhibition of [3H]-NMS binding to human muscarinic acetylcholine receptor M2 in transfected CHO cells. The procedure, abridged:
(§1)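 Membranes from CHO-K1 cells expressing one human muscarinic subtype, harvested at 70-90% confluency. Incubated in 10 mM Na+/K+ PO4 pH 7.4 with 0.1 nM [3H]NMS and test compound for 120 min at 25 °C; atropine defined nonspecific binding. Filtration and scintillation counting. IC50 by logit fit, Ki by Cheng–Prusoff with KD (nM) M1 1.28, M2 0.85, M3 0.94, M4 3.10, M5 0.79. At least three tests, geometric mean.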

The target of assay [2] is T2, Muscarinic acetylcholine receptor M5 (Homo sapiens, UniProt P08912).
T2 sequence (P08912 whole entry): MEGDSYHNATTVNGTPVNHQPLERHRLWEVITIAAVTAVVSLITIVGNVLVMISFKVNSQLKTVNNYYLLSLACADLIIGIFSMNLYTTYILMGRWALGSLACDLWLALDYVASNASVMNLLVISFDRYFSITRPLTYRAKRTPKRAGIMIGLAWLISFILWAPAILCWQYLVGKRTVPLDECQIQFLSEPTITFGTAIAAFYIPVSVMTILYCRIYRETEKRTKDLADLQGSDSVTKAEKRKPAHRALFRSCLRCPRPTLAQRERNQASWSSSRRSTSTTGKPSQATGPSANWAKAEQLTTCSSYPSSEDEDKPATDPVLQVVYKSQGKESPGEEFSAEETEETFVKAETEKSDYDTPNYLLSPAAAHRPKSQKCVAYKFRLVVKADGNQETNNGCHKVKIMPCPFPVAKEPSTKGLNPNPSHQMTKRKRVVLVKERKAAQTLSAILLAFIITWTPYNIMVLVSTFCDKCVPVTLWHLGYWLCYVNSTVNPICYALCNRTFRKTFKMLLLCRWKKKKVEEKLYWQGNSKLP
Briefly: Inhibition of [3H]NMS binding to human muscarinic acetylcholine receptor M5 in transfected CHO cells. The procedure, abridged:
as §1

Assay [3] addresses Muscarinic acetylcholine receptor M3 (Homo sapiens, UniProt P20309). As to the kind of experiment: Inhibition of [3H]NMS binding to human muscarinic acetylcholine receptor M3 in transfected CHO cells. In short, it runs like this: as §1
The target of assay [4] is T3, Muscarinic acetylcholine receptor M4 (Homo sapiens, UniProt P08173).
T3 sequence (P08173 whole entry): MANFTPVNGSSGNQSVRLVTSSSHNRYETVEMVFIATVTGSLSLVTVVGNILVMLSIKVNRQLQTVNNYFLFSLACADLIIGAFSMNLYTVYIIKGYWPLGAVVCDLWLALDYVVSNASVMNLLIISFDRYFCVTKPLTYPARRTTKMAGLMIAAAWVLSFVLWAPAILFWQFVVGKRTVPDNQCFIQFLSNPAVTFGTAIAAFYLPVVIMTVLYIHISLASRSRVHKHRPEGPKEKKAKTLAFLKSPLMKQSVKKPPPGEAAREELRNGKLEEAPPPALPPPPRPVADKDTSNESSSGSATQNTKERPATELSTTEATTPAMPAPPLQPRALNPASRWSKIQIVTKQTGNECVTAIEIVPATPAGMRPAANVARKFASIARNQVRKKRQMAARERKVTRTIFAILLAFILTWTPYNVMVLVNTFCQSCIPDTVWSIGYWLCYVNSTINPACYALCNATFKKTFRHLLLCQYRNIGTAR
As to the kind of experiment: Inhibition of [3H]NMS binding to human muscarinic acetylcholine receptor M4 in transfected CHO cells. In short, it runs like this: as §1

The target of assay [5] is T4, Muscarinic acetylcholine receptor M1 (Homo sapiens, UniProt P11229).
T4 sequence (P11229 whole entry): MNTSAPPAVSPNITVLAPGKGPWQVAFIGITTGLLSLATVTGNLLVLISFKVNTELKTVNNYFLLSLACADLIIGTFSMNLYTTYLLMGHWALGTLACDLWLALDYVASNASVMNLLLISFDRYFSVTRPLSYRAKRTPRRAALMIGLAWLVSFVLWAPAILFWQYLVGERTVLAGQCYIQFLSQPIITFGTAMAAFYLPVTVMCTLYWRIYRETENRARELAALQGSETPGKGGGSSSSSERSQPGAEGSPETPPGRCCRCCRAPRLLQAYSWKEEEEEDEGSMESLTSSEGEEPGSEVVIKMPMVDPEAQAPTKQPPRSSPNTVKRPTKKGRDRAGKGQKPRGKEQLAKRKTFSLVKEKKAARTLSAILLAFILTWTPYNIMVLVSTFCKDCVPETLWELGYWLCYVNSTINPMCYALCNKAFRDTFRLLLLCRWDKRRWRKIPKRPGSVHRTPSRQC
Briefly: Inhibition of [3H]NMS binding to human muscarinic acetylcholine receptor M1 in transfected CHO cells. In short, it runs like this:
as §1

Muscarinic acetylcholine receptor M3, sequence (P20309 whole entry): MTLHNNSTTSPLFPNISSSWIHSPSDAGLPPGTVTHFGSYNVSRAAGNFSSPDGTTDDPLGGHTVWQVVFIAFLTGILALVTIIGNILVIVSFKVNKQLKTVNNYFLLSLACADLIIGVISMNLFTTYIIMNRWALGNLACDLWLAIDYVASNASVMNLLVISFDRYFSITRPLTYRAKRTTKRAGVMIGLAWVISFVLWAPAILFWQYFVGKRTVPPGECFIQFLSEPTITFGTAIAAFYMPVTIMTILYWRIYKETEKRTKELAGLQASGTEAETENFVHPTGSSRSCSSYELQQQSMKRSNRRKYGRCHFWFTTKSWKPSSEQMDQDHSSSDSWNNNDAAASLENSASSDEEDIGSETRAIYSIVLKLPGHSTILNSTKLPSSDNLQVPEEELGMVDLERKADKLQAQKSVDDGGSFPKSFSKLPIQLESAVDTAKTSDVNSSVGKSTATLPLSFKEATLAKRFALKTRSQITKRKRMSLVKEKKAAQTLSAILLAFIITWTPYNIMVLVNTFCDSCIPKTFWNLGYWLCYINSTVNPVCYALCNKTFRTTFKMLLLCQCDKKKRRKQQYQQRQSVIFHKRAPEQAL

As a reminder, the Ki is a measure of affinity in units of concentration, obtained from inhibition or displacement. Higher therefore signals lower affinity. Turning to `CCCCCc1[nH]c2ccc3c(c2c1C(=O)OCC)CN1CCc2cc(OC)ccc2C1O3` (stereo not given), the inhibitory constant (Ki) in assay [1] was 7240 nM; in assay [2], 5370 nM; in assay [3] it was 457 nM; in assay [4], 11 nM; in assay [5], 20400 nM.
The corresponding values for `C=CCOC(=O)c1c(C)n(Cc2ccc(OC)cc2)c2ccc3c(c12)CN1CCc2cc(OC)ccc2C1O3` (stereo not given) are 240 nM, 501 nM, 676 nM, 72.4 nM and 200 nM.
On to `COc1ccc2c(c1)CCN1Cc3c(ccc4[nH]c(C)c(C(=O)OCc5ccccc5)c34)OC21` (stereo not given), for which the Ki in assay [1] is 1350 nM; in assay [2], 1120 nM; in assay [3] it was 1380 nM; in assay [4] it was 72.4 nM; in assay [5], 1170 nM.
As for `COc1ccc2c(c1)CCN1Cc3c(ccc4[nH]c(C)c(-c5nc(C)no5)c34)OC21` (stereo not given), the Ki was 2190 nM in assay [1]; 6170 nM in assay [2]; 3090 nM in assay [3]; 61.7 nM in assay [4]; 7590 nM in assay [5].
`COc1ccc2c(c1)CCN1Cc3c(ccc4[nH]c(C)c(Cc5ccccc5)c34)OC21` (stereo not given): the Ki in assay [1] was 5370 nM; in assay [2], 1120 nM; in assay [3], 2040 nM; in assay [4], 1350 nM; in assay [5], 2510 nM.
For the molecule `CCOC(=O)c1c(C)[nH]c2ccc3c(c12)CN1CCc2cc(SC)ccc2C1O3` (stereo not given), the Ki is 2190 nM in assay [1]; 1950 nM in assay [2]; 229 nM in assay [3]; 7.08 nM in assay [4]; 1780 nM in assay [5].
The corresponding values for `CCOC(=O)c1c(CC)[nH]c2ccc3c(c12)CN1CCc2cc(OC)ccc2C1O3` (stereo not given) are 1350 nM, 3090 nM, 91.2 nM, 3.98 nM and 2190 nM.
As to `CCCCCCc1[nH]c2ccc3c(c2c1C(=O)OCC)CN1CCc2cc(OC)ccc2C1O3` (stereo not given), the Ki in assay [1] was 4570 nM; in assay [2], more than 28200 nM; in assay [3], 282 nM; in assay [4] it was 14.1 nM; in assay [5] it was 3090 nM.
The corresponding values for `CCOC(=O)c1c(C)[nH]c2ccc3c(c12)CN1CCc2cccc(Cl)c2C1O3` (stereo not given) are 2450 nM, 4790 nM, 5130 nM, 1950 nM and more than 4370 nM.
The corresponding values for `CCOC(=O)c1c(C)[nH]c2ccc3c(c12)CN1CCc2cc(Cl)ccc2C1O3` (stereo not given) are 3240 nM, 5370 nM, 2750 nM, 363 nM and 5130 nM.
As for `COC(=O)c1c(C)n(C)c2ccc3c(c12)CN1CCc2cc(OC)ccc2C1O3` (stereo not given), the Ki in assay [1] is 417 nM; in assay [2] it was 3630 nM; in assay [3], 398 nM; in assay [4], 191 nM; in assay [5], 1170 nM.
With `CCOC(=O)c1c(CC)n(C)c2ccc3c(c12)CN1CCc2cc(OC)ccc2C1O3` (stereo not given), the Ki in assay [1] was 708 nM; in assay [2], 3090 nM; in assay [3], 219 nM; in assay [4], 3.02 nM; in assay [5] it was 1510 nM.
On to `CCOC(=O)c1c(CC)n(Cc2ccccc2)c2ccc3c(c12)CN1CCc2cc(OC)ccc2C1O3` (stereo not given), for which the Ki in assay [1] was 372 nM; in assay [2] it was 479 nM; in assay [3] it was 50.1 nM; in assay [4], 97.7 nM; in assay [5] it was 363 nM.
Turning to `CCCc1c(C(=O)OCC)c2c3c(ccc2n1C)OC1c2ccc(OC)cc2CCN1C3` (stereo not given), the inhibition constant (Ki) in assay [1] is 513 nM; in assay [2], 3390 nM; in assay [3], 70.8 nM; in assay [4], 2 nM; in assay [5], 1320 nM.
Consider `CCN(C)C(=O)c1c(C)[nH]c2ccc3c(c12)CN1CCc2cc(OC)ccc2C1O3` (stereo not given), for which the Ki was 4070 nM in assay [1]; 19500 nM in assay [2]; 15500 nM in assay [3]; 9770 nM in assay [4]; 21900 nM in assay [5].
For `CCOC(=O)c1c(C)n(C)c2ccc3c(c12)CN1CCc2cc(OC)ccc2C1O3` (stereo not given), the Ki in assay [1] was 513 nM; in assay [2], 3720 nM; in assay [3], 912 nM; in assay [4], 15.1 nM; in assay [5] it was 2000 nM.
Regarding `CCOC(=O)c1c(C)n(CC)c2ccc3c(c12)CN1CCc2cc(OC)ccc2C1O3` (stereo not given), the Ki in assay [1] was 219 nM; in assay [2] it was 2510 nM; in assay [3] it was 263 nM; in assay [4] it was 110 nM; in assay [5] it was 1320 nM.
For the molecule `CCOC(=O)c1c(C)[nH]c2ccc3c(c12)CN1CCc2cc(O)ccc2C1O3` (stereo not given), the Ki in assay [1] was more than 26900 nM; in assay [2], more than 28200 nM; in assay [3], 25700 nM; in assay [4] it was more than 12300 nM; in assay [5], more than 21900 nM.
The corresponding values for `CCCc1c(C(=O)OCC)c2c3c(ccc2n1C)OC1c2ccc(SC)cc2CCN1C3` (stereo not given) are 3800 nM, 1700 nM, 229 nM, 2 nM and 3310 nM.
As to `CCCCc1[nH]c2ccc3c(c2c1C(=O)OCC)CN1CCc2cc(SC)ccc2C1O3` (stereo not given), the inhibitory constant (Ki) was 2190 nM in assay [1]; 1480 nM in assay [2]; 339 nM in assay [3]; 3.02 nM in assay [4]; 871 nM in assay [5].
Turning to `CCCc1[nH]c2ccc3c(c2c1C(=O)OCC)CN1CCc2cc(OC)ccc2C1O3` (stereo not given), the Ki in assay [1] is 1070 nM; in assay [2] it was 2240 nM; in assay [3], 70.8 nM; in assay [4], 2 nM; in assay [5], 2040 nM.
The corresponding values for `CCCCc1[nH]c2ccc3c(c2c1C(=O)OCC)CN1CCc2cc(OC)ccc2C1O3` (stereo not given) are 339 nM, 11200 nM, 151 nM, 1 nM and 13200 nM.
For `C=CCOC(=O)c1c(C)[nH]c2ccc3c(c12)CN1CCc2cc(OC)ccc2C1O3` (stereo not given), the Ki in assay [1] was 1070 nM; in assay [2] it was 2240 nM; in assay [3], 407 nM; in assay [4] it was 15.1 nM; in assay [5] it was 1320 nM.
As for `CCOC(=O)c1c(C)[nH]c2ccc3c(c12)CN1CCc2cc(OC)ccc2C1O3` (stereo not given), the Ki is 537 nM in assay [1]; 3390 nM in assay [2]; 257 nM in assay [3]; 7.08 nM in assay [4]; 1320 nM in assay [5].
